Laboratory results reported in ChEMBL document CHEMBL3232844, “Synthesis and structure activity relationships of schweinfurthin indoles” (2014).

Assays:
Assay type in all cases: functional
K562 = assay: Cytotoxicity against human K562 cells; details: read-out: pTGI (converted)
Method in brief: (§1)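 Tested in a 60-cell-line human tumor panel screen; the read-out is growth inhibition, reported as GI50 for each cell line.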

SF-295 = assay: Cytotoxicity against human SF295 cells; method in brief: as §1
RXF 393 = assay: Cytotoxicity against human RXF393 cells; method in brief: as §1
LOX IMVI = assay: Cytotoxicity against human LOXIMVI cells; method in brief: as §1
MDA-MB-435 = assay: Cytotoxicity against human MDA-MB-435 cells; method in brief: as §1
ACHN = assay: Cytotoxicity against human ACHN cells; method in brief: as §1
MDA-MB-468 = assay: Cytotoxicity against human MDA-MB-468 cells; method in brief: as §1
[1] = Cytotoxicity against human UACC62 cells
Method in brief: (§2)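 Cell line run as part of the 60-cell-line screening panel; growth inhibition was reported as a GI50 for each line.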

COLO 205 = assay: Cytotoxicity against human COLO205 cells; method in brief: as §1
[2] = Cytotoxicity against human UO31 cells; method in brief: as §2
SF-539 = assay: Cytotoxicity against human SF539 cells; method in brief: as §1
SNB-75 = assay: Cytotoxicity against human SNB75 cells; method in brief: as §2
HT-29 = assay: Cytotoxicity against human HT-29 cells; method in brief: as §1
A549 = assay: Cytotoxicity against human A549 cells; method in brief: as §1
MCF7 = assay: Cytotoxicity against human MCF7 cells; method in brief: as §1
SK-MEL-2 = assay: Cytotoxicity against human SK-MEL-2 cells; method in brief: as §1
CCRF-CEM = assay: Cytotoxicity against human CCRF-CEM cells
U-251 = assay: Cytotoxicity against human U251 cells; method in brief: as §2
786-0 = assay: Cytotoxicity against human 786-0 cells; method in brief: as §1
MOLT-4 = assay: Cytotoxicity against human MOLT4 cells; method in brief: as §1
SK-OV-3 = assay: Cytotoxicity against human SKOV3 cells; method in brief: as §1
CAKI-1 = assay: Cytotoxicity against human Caki1 cells; method in brief: as §1
[3] = read-out: pLC50 (the source's name) (converted)

Work on `COc1cc(/C=C/c2cc(OC)c3c(CC=C(C)C)c[nH]c3c2)cc2c1O[C@]1(C)CC[C@@H](O)C(C)(C)[C@H]1C2` yielded a TGI (K562) of 1380 nM, a GI50 (SF-295; read-out: GI50) of 48 nM and a GI50 (SF-295; read-out: pGI50 (converted)) of 47.9 nM. It also gave a CC50 (SF-295; [3]) of 871 nM, a TGI (SF-295; read-out: pTGI (converted)) of 219 nM and a GI50 (RXF 393) of 26.3 nM. It also gave an LC50 (RXF 393) of 724 nM, a TGI (RXF 393; read-out: pTGI (converted)) of 105 nM and a GI50 (LOX IMVI) of 295 nM. The CC50 (LOX IMVI; [3]) was 4.47 µM, the TGI (LOX IMVI; read-out: pTGI (converted)) was 1290 nM and the GI50 (MDA-MB-435) was 646 nM. The CC50 (MDA-MB-435; [3]) was 74.1 µM, the TGI (MDA-MB-435; read-out: pTGI (converted)) was 9.12 µM and the GI50 (ACHN) was 1260 nM. The LC50 (concentration killing 50% of cells) (ACHN) was 49 µM, the TGI (ACHN; read-out: pTGI (converted)) was 15.1 µM and the GI50 (MDA-MB-468) was 195 nM. It also gave an LC50 (MDA-MB-468) of 10.5 µM, a TGI (MDA-MB-468; read-out: pTGI (converted)) of 1100 nM and a GI50 ([1]; UACC-62) of 229 nM. The CC50 ([1]; UACC-62, read-out: pLC50 (the source's name) (converted)) was 9.12 µM, the TGI ([1]; UACC-62, read-out: pTGI (converted)) was 661 nM and the GI50 (COLO 205) was 219 nM. It also gave a CC50 (COLO 205; [3]) of 1550 nM, a TGI (COLO 205; read-out: pTGI (converted)) of 479 nM and a GI50 ([2]; UO-31) of 437 nM. The LC50 ([2]; UO-31) was 56.2 µM, the TGI ([2]; UO-31, read-out: pTGI (converted)) was 6.92 µM and the GI50 (SF-539) was 50.1 nM. For the same compound, the CC50 (SF-539; [3]) was 2510 nM, the TGI (SF-539; read-out: pTGI (converted)) was 309 nM and the GI50 (SNB-75) was 89.1 nM. For the same compound, the CC50 (SNB-75; [3]) was 75.9 µM, the TGI (SNB-75; read-out: pTGI (converted)) was 2690 nM and the GI50 (HT-29) was 107 nM. For the same compound, the CC50 (HT-29; [3]) was 2820 nM, the TGI (HT-29; read-out: pTGI (converted)) was 708 nM and the GI50 (A549) was 525 nM. For the same compound, the CC50 (A549; [3]) was 50.1 µM, the TGI (A549; read-out: pTGI (converted)) was 12.9 µM and the GI50 (MCF7) was 398 nM. The LC50 (MCF7) was 19.1 µM, the TGI (MCF7; read-out: pTGI (converted)) was 3.72 µM and the GI50 (SK-MEL-2) was 331 nM. It also gave a CC50 (SK-MEL-2; [3]) of 11 µM, a TGI (SK-MEL-2; read-out: pTGI (converted)) of 1580 nM and a GI50 (CCRF-CEM) of 209 nM. It also gave a CC50 (CCRF-CEM; [3]) of over 100 µM, a TGI (CCRF-CEM; read-out: pTGI (converted)) of 851 nM and a GI50 (U-251) of 75.9 nM. The CC50 (U-251; [3]) was 12.9 µM, the TGI (U-251; read-out: pTGI (converted)) was 2290 nM and the GI50 (786-0) was 50.1 nM. It also gave an LC50 (concentration killing 50% of cells) (786-0) of 891 nM, a TGI (786-0; read-out: pTGI (converted)) of 302 nM and a GI50 (MOLT-4) of 155 nM. For the same compound, the CC50 (MOLT-4; [3]) was over 100 µM, the TGI (MOLT-4; read-out: pTGI (converted)) was 661 nM and the GI50 (SK-OV-3) was 776 nM. For the same compound, the LC50 (SK-OV-3) was 67.6 µM, the TGI (SK-OV-3; read-out: pTGI (converted)) was 7.24 µM and the GI50 (CAKI-1) was 347 nM. For the same compound, the LC50 (CAKI-1) was 53.7 µM and the TGI (CAKI-1; read-out: pTGI (converted)) was 2190 nM.
